Yeast lifespan up: compounds extending yeast replicative lifespan, primary screen, S. cerevisiae, OD615; inhibition of the nicotinamide effect, % at 10 µM; S. cerevisiae growth with nicotinamide; deaD strain in restrictive glucose medium; 130,000 tested, 0.68% active;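 active = inhibition above a set limit, placed 3 SD over the median of all compounds, cut at about 26% in these data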;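 also: 0% = nicotinamide-treated wells and 100% = cells grown without nicotinamide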
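Assay system: DeaD-strain S. cerevisiae. Medium: CSMM-D glucose medium, restrictive. Reagent: nicotinamide, 1.5 mM, co-present with compound. Compound: 10 µM single point, 0.25% DMSO. Schedule: culture preincubation 4 h, compound exposure 48 h, both 30 °C. Detection: absorbance at 615 nm.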
Yeast growth inh: growth inhibitors of yeast BB579 in restrictive medium, primary screen, yeast lifespan-shortening project, S. cerevisiae; AID 804, 2007; OD615, 48 h; 140,000 tested, 0.51% active; inhibition, % at 10 µM;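 active = inhibition above a set limit, 3 SD over the mean compound inhibition, cut at about 44% in these data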
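Assay system – yeast BB579 (DeaD) · Dosing – single compound dose of 10 µM, 0.25% DMSO final · Detection – OD615 turbidity measurement · Buffer or medium – CSMM-D restrictive synthetic medium containing dextrose (glucose) · Benchmarks – positive control amphotericin B 10 µg/mL · Incubation – 48 h exposure, 30 °C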
S1P3 antag-1: S1P3 receptor antagonists, primary screen, cell-based; CHO S1P3 NFAT-BLA reporter, FRET fluorescence, antagonist mode; Sphingosine 1-phosphate receptor 3 (Homo sapiens), Q99500; 170,000 tested, 0.27% active; inhibition, % at 4.98 µM;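 active = inhibition above the plate cutoff, the mean inhibition of test wells on that plate plus 3 SD, cut at about 28% in these data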;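 also: cells challenged with S1P at its EC80 of 0.8 µM; blue over green emission ratio from cleaved BLA substrate after 4 h stimulation; 0% = S1P-stimulated wells and 100% = unstimulated DMSO-only wells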
Target sequence (Q99500 whole entry, looked up): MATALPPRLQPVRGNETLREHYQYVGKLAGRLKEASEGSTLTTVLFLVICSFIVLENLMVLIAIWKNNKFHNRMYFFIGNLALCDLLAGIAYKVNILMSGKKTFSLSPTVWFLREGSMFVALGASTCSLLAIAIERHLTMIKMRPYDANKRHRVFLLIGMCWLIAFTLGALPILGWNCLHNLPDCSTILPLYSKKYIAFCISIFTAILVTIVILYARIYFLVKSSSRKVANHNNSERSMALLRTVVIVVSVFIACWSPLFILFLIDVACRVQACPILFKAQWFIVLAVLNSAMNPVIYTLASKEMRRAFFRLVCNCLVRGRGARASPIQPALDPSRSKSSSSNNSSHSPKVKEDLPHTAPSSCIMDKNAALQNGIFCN
S1P3 antag-2: S1P3 receptor antagonists, retest, confirmation, cell-based; inhibition, % at 4.98 µM; AID 1429, 2008; 240 tested, 30% active; shares compounds with S1P3 antag-1; CHO S1P3 NFAT-BLA reporter, FRET, antagonist mode;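 active = inhibition above the hit threshold that was computed for the earlier primary screen, cut at about 30% in these data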;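 also: 0% = S1P-stimulated wells and 100% = unstimulated DMSO-only wells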
* = called active by the depositor; . = not tested or not shown. Compounds with a hit are over-represented: about 0.98% of the library has one in this group of screens.

SMILES	Yeast lifespan up	Yeast growth inh	S1P3 antag-1	others
COc1ccc(-n2c(/C=C3/C(=O)Nc4ccccc43)nc3ccccc3c2=O)cc1	.	.	-11.7
CC(C)OP(=O)(OC(C)C)C(NCc1ccccc1)c1ccccc1 (stereo not given)	.	.	-20.0
O=C(Cn1c(=O)n(CC2CS2)c2ccccc21)N1CCCCCC1 (stereo not given)	.	.	2.4
CNC(=O)OCCc1nccn1C	0.1	1.2	-2.2
O=C1C(=O)c2cccc3cccc1c23	-1.0	-7.9	-22.5
CN1CSC(=S)N(C)C1	-31.2	85.5*	.
O=C(CN1CCCCC1)c1ccc(F)cc1	.	.	5.8
O=C(O)c1[nH]c(=O)[nH]c(=O)c1F	.	.	6.2
CCOC(=O)C1CCN(/C=C2/C(=O)NC(=O)N(Cc3ccco3)C2=O)CC1	-19.1	-34.4	-30.6
CCOC(=O)c1ccc(N=Cc2c(O)n(-c3ccc(OC)cc3)c(=S)[nH]c2=O)cc1	.	.	-8.9
O=C(c1ccccc1)C(CN1CCCC1)c1ccccc1 (stereo not given)	56.0*	-42.9	-3.6
O=C(O)C1(c2ccc(Cl)cc2)CCC1	17.1	-61.0	.
CC(C)[C@]12O[C@H]1[C@@H]1O[C@]13[C@]1(O[C@H]1C[C@H]1C4=C(CC[C@@]13C)C(=O)OC4)[C@@H]2O	.	.	104.7*
Cc1cccc(CN(C)C)c1OC(=O)N(C)C	28.7*	19.2	5.3
C[C@H]1CCC/C=C/C2C[C@H](O)CC2[C@H](O)/C=C/C(=O)O1 (stereo not given in full)	2.6	-35.4	45.7*	S1P3 antag-2=16.1
CCC(=O)Nc1ccc(N2CCN(CC)CC2)c(Cl)c1	-12.0	8.6	.
COc1ccc(Cc2nccc3cc(OC)c(OC)cc23)cc1OC	0.3	-37.0	28.5*	S1P3 antag-2=16.1
COc1ccc(N=Cc2c(O)n(-c3ccc(C)cc3)c(=O)[nH]c2=O)cc1	.	.	30.0*	S1P3 antag-2=-10.8
COc1ccc(CCNCc2ccc(C)s2)cc1OC	.	.	-13.8
CN1C(=O)NC(=O)/C(=C\C=C\c2ccccc2[N+](=O)[O-])C1=O	.	.	-5.3
CN(C)Cc1ccccc1OC(=O)N(C)C	-0.5	-14.4	.
O=C1C(=O)c2ccccc2-c2ccccc21	-16.0	99.8*	.
CC1CCC/C=C/C2CC(O)CC2C(O)/C=C/C(=O)O1 (stereo not given)	-9.3	-11.0	.
CCN1CCN(Cc2cc(Br)cc(Br)c2O)CC1	-5.2	-43.9	.
CC1CCCCN1Cc1ccc(Cl)nc1 (stereo not given)	.	.	2.6
CCOC(=O)C(O)(c1ccc(NC(=O)NC2CCCCC2)cc1)C(F)(F)F (stereo not given)	-4.4	-8.6	.
